Most compounds without a hit are left out; they make up all but 2.3% or so of the library.
CSN inh: inhibitors of CSN-mediated cullin deneddylation, primary screen, biochemical, fluorescence polarization, uHTS. COP9 signalosome complex subunit 5 (Homo sapiens), Q92905. Purified CSN, SCF-Nedd8-OG deneddylation. inhibition, % at 12.5 µM. 360,000 compounds, 0.38% hits. AID 651999, 2013;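 active = pattern-corrected inhibition above about 35%, with an unprinted fluorescence ratio check between 0.5 and 1.5, limit read from the data, passing the limit was not always enough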;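 note: 0% = enzyme with substrate and 100% = substrate without enzyme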
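assay system = purified human Csn5 enzyme expressed in HEK293T cells | amount = 0.24 nM enzyme | buffer or medium = Tris/NaCl/DTT buffer, pH 7.5 | reagent = 10 nM SCFSkp2-Nedd8OG | compound = one concentration, 12.5 µM, 0.25% DMSO | times = 90 min reaction at room temperature | signal = FP | read-out basis = % inhibition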
DNMT1 block: human DNMT1 methyltransferase inhibitors, primary screen, biochemical, molecular beacon, fluorescence, HinP1I cleavage, uHTS | DNA (cytosine-5)-methyltransferase 1 (Homo sapiens), P26358 | inhibition (reported as % activation of signal), % at 10 µM | 360,000 compounds, 0.83% hits; in the data active = inhibition above about 50%
MT1-MMP act inh: blockers of MT1-MMP proenzyme processing, primary screen, HT1080 RFP-PRO-GFP cells, GFP/RFP fluorescence; GFP/RFP ratio change, % at 20 µM; GFP/RFP ratio fluorescence, overnight; percent of plate control window, DMSO zero; AID 651647, 2012; 360,000 compounds, 0.061% hits; Matrix metalloproteinase-14 (Homo sapiens), P50281;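 active = GFP/RFP ratio change of at least 30% with cell ATP level not reduced by more than half and red fluorescence within 50% of control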
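Material – HT1080 RFP-PRO-GFP cells · Control set – DMSO wells and RFP-L50D-GFP cells · Incubation – overnight cell settling, then overnight compound exposure, 37 °C, 5% CO2 · Compound dosing – single-point 20 µM compound, 1% DMSO · Read-out – GFP/RFP fluorescence ratio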
SKN-1 inh: suppressors of acrylamide-induced Pgst-4::GFP reporter in worms, primary screen, SKN-1 inhibitor project, whole organism, uHTS, GFP/RFP fluorescence ratio, strain VP596; C. elegans VP596 Pgst-4::GFP/RFP ratio, 24 h; inhibition, % at 21.8 µM; 360,000 compounds, 0.49% hits; AID 624304, 2012;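 active = interference check ratio from 0.5 to 1.5 plus GFP to RFP signal ratio inhibition reaching or exceeding a fixed threshold, cut at about 30% in these data, passing the limit was not always enough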
Rpn11 inh: Rpn11 (PSMD14) deubiquitinase inhibitors, primary screen, biochemical, fluorescence polarization, uHTS | human 26S proteasome, Ub4-pepOG fluorescence polarization; 20S core pre-blocked with epoxomicin | 26S proteasome non-ATPase regulatory subunit 14 (Homo sapiens), O00487 | inhibition, % at 20 µM | 360,000 compounds, 0.59% hits;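 active = inhibition at 20 µM, scaled to each plate's controls, above about 33%, limit read from the data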
Target sequence (O00487 whole entry, looked up): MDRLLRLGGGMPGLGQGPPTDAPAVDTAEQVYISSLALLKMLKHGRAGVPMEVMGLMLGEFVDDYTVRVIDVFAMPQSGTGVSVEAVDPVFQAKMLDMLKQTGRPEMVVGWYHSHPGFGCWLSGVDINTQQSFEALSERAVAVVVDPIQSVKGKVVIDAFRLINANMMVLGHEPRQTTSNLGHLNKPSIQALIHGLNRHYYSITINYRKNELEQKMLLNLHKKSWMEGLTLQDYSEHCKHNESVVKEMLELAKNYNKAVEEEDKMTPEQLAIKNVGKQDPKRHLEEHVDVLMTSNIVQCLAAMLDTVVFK
SUMO1-SIM PPI: modulators of SUMO1 protein-protein interactions, primary screen, biochemical, uHTS. Small ubiquitin-related modifier 1 (Homo sapiens), P63165. SUMO1 binding to a labelled peptide, TR-FRET, 1 h. inhibition, % at 20 µM. 360,000 compounds, 0.33% hits; in the data active = inhibition above about 37%
Target sequence (P63165 whole entry, looked up): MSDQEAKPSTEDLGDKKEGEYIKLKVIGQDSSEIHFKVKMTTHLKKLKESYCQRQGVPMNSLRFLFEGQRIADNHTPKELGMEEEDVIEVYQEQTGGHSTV
An asterisk follows results filed as active; . = no result shown.

SMILES	CSN inh	DNMT1 block	MT1-MMP act inh	SKN-1 inh	Rpn11 inh	SUMO1-SIM PPI
Cc1nc2ccccc2c(=O)n1/N=C/c1ccc(O)c(O)c1O	33.1	77.9*	0.3	10.1	38.2	69.7*
COc1cccc(NC(=O)NNC(=O)c2ccc3c(c2)NC(=O)C(C)(C)O3)c1	4.9	-1.0	2.7	39.6*	2.2	2.0
COc1cc(Cc2cc(OC)c(O)c(OC)c2)cc(OC)c1O	1.7	13.7	9.5	-1.3	2.3	1.2
Cc1ccccc1S(=O)(=O)c1c(C)cc(C)n(C)c1=O	42.9*	0.4	-0.2	3.5	5.4	3.5
Nc1nc(N)c2cc(CNc3ccc(Cl)c(Cl)c3)ccc2n1	0.3	-2.6	2.3	22.4	-21.8	-119.5
CCCCCC(=O)Nc1nc(C)c(-c2csc(Nc3cc(Cl)ccc3C)n2)s1	9.0	-17.9	3.4	-0.5	-4.0	81.4*
CCN(CC)c1ccc(/C=C(/C#N)c2nc3ccc(C)cc3[nH]2)c(OC(C)C)c1	-71.6	53.4*	-424.3	18.1	.	-79.7
COc1cc(/C=C2\C(=O)N(c3ccc(S(N)(=O)=O)cc3)N=C2C)ccc1OC(=O)c1ccco1	-5.1	15.5	6.0	-6.4	-2.3	44.8*
COCCNC(=O)C1(C)CCCN(C(=O)c2cccc(OC(F)(F)F)c2)C1 (stereo unspecified)	-0.6	2.2	1.8	-4.8	4.5	-13.6
CC(Nc1nc(-c2ccc(F)cc2)cs1)c1nc2cc(Cl)c(Cl)cc2n1CCCO (stereo unspecified)	2.4	-22.0	7.2	7.7	-11.3	11.8
CCCCNC(=O)C(NC(=O)c1ccc2ccccc2c1)C(=O)c1ccccc1 (stereo unspecified)	0.1	.	-2.1	15.5	.	1.2
Cc1ccc(S(=O)(=O)N2C[C@H]3[C@H]4C(=O)N(c5ccccc5)C(=O)[C@H]4CC(=O)[C@H]3[C@@H]2c2cccc3ccccc23)cc1	-3.0	-4.8	5.4	35.5*	17.3	-0.9
CC(C)CC(=O)c1c[nH]c(C(=O)NCCCN2CCOCC2)c1	-0.9	3.1	1.0	4.7	0.9	45.4*
O=C(CN1C(=O)/C(=C\C=C\c2ccccc2)SC1=S)Nc1ccc(F)cc1	2.0	-10.6	-0.1	18.8	40.2	-5.3
Cc1oc(-c2cc(F)ccc2F)nc1CN1CCC(C(=O)N2CCOCC2)CC1	2.7	1.3	-1.0	14.3	2.9	43.9*
O=C1/C(=C/c2ccco2)CCc2ccccc21	4.3	-4.2	-4.1	65.2*	7.2	-18.6
OCCN(CCO)c1ccc(C(c2ccccc2Cl)c2ccc(N(CCO)CCO)cc2Cl)c(Cl)c1	-2.7	-27.3	5.4	36.4*	3.1	4.0
OC(c1ccccc1)(c1nc(-c2cccc3cccnc23)cs1)C(F)(F)F (stereo unspecified)	-1.6	-3.4	1.1	26.9	1.2	-6.4
COCCN1C(=O)COc2ccccc2C1C(=O)Nc1ccc2c(c1)OCCO2 (stereo unspecified)	-5.1	.	5.8	-0.8	.	2.6
COC(=O)c1c(NC(=O)CC2Nc3cc(C)c(C)cc3NC2=O)sc(C)c1C (stereo unspecified)	-2.0	37.6	-15.1	6.5	49.7*	-1.4
COc1cccc(Nc2ccccc2C(=O)O)c1	-1.9	1.4	-2.9	6.4	-3.9	6.6
COc1ccc(-c2csc(N(CC(C)C)C(=O)c3ccco3)n2)cc1	-1.9	0.2	-0.4	-6.0	0.7	-1.2
CCN(CC)c1ccc(C(=S)N2CCN(c3ccccc3)CC2)cc1	5.5	-0.4	-4.2	32.3*	2.7	-1.5
Cc1cc2c(cc1C)-n1nnnc1C(N1CCN(c3ccccc3F)CC1)C(=O)N2 (stereo unspecified)	4.3	.	-1.0	2.0	.	-0.3
C=CC[C@@H](CC(=O)N[C@H](CO)Cc1ccccc1)C(=O)N[C@@H](COC(=O)[C@@H](CC=C)Cc1ccc(F)cc1)Cc1ccccc1	-3.1	27.9	-1.2	-3.6	3.8	0.9
